Experimental data: ChEMBL document CHEMBL4014339, “Discovery of 1,4-Benzodiazepine-2,5-dione (BZD) Derivatives as Dual Nucleotide Binding Oligomerization Domain Containing 1/2 (NOD1/NOD2) Antagonists Sensitizing Paclitaxel (PTX) To Suppress Lewis Lung Carcinoma (LLC) Growth in Vivo” (J Med Chem, 2017)

Legend:
Type in all cases: cell-based
[1] = target: T1, Nucleotide-binding oligomerization domain-containing protein 1 (Homo sapiens) (UniProt Q9Y239); experiment: Antagonist activity at human NOD1 expressed in HEK-blue cells assessed as inhibition of C12-iE-DAP-stimulated cell activation at 5 uM preincubated for 3 hrs followed by C12-iE-DAP addition measured after 20 hrs by SEAP reporter gene assay
T1 sequence (whole entry): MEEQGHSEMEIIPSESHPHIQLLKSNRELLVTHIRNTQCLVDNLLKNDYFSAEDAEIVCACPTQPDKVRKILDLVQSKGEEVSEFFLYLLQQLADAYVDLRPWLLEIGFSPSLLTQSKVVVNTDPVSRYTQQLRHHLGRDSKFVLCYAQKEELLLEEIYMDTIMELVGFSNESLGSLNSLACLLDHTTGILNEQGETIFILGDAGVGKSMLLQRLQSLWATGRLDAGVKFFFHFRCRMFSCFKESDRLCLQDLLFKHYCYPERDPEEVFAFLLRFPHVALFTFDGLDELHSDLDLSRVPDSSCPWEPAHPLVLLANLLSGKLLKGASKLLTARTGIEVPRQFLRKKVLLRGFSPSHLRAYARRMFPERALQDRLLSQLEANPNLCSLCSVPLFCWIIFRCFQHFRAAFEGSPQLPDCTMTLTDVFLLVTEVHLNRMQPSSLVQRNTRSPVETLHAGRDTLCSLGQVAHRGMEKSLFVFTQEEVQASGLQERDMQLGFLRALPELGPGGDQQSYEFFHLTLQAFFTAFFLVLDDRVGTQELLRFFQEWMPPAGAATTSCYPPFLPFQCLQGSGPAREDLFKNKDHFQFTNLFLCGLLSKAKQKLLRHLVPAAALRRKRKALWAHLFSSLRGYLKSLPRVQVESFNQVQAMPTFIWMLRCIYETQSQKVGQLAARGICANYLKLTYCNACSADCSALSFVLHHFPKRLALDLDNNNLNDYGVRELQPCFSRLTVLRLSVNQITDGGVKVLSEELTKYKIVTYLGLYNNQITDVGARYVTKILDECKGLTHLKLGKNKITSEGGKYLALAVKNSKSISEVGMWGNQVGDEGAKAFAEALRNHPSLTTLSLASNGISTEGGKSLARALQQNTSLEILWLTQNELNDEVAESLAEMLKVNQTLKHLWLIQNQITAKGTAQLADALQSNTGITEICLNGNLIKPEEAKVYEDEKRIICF

[2] = target: T1, Nucleotide-binding oligomerization domain-containing protein 1 (Homo sapiens); experiment: Antagonist activity at human NOD1 expressed in HEK-Blue cells assessed as inhibition of C12-iE-DAP-stimulated cell activation at 10 uM preincubated for 3 hrs followed by C12-iE-DAP addition measured after 20 hrs by SEAP reporter gene assay
Summary of the method: (§1)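 HEK-Blue hNOD1 or hNOD2 cells preincubated with compound 3 h, then stimulated 20 h with C12-iE-DAP 50 ng/mL (NOD1) or MDP 100 ng/mL (NOD2); SEAP in supernatant quantified. Primary screen at 10 μM, hits repeated in triplicate; IC50 from dose-response, mean ± SD (n = 3), only for compounds reaching ≥50% inhibition at the screening concentration.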

[3] = target: T2, Nucleotide-binding oligomerization domain-containing protein 2 (Homo sapiens, UniProt Q9HC29); experiment: Antagonist activity at human NOD2 expressed in HEK-Blue cells assessed as inhibition of MDP-stimulated cell activation at 5 uM preincubated for 3 hrs followed by MDP addition measured after 20 hrs by SEAP reporter gene assay
T2 sequence (Q9HC29 whole entry, the tested form may be a part): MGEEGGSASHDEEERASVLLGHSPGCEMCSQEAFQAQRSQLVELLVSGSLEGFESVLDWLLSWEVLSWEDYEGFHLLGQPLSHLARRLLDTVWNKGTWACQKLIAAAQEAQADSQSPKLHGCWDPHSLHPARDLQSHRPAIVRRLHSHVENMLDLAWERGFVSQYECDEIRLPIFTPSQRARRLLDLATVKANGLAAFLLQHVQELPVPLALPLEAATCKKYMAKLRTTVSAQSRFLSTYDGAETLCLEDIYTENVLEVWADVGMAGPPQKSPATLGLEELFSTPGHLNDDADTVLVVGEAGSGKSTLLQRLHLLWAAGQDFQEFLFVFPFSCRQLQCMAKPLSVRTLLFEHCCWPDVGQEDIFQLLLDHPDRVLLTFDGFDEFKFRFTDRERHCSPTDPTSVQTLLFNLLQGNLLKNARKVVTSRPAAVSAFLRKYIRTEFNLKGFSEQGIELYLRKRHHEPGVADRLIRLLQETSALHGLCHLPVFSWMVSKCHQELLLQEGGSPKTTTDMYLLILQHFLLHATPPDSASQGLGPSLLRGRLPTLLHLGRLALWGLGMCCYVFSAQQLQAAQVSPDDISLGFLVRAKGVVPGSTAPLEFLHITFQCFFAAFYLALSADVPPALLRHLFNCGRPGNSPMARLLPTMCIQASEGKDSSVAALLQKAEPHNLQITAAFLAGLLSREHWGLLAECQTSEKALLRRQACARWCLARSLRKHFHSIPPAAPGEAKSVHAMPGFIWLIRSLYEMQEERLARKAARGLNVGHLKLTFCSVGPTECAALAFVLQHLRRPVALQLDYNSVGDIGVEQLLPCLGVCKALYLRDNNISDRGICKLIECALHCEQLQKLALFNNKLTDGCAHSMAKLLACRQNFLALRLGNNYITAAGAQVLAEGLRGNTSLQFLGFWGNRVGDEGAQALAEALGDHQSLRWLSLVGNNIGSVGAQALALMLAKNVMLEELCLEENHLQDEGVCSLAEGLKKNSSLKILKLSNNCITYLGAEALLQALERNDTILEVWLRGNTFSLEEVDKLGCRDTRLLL

[4] = target: T2, Nucleotide-binding oligomerization domain-containing protein 2; experiment: Antagonist activity at human NOD2 expressed in HEK-Blue cells assessed as inhibition of MDP-stimulated cell activation at 10 uM preincubated for 3 hrs followed by MDP addition measured after 20 hrs by SEAP reporter gene assay; summary of the method: as §1

SMILES	inhibition [1] [%]	inhibition [2] [%]	inhibition [3] [%]	inhibition [4] [%]
CCCCCCCCCCCCCCCCCCNC(=O)CC[C@H]1NC(=O)c2cc(Oc3cccc(N(C)C)c3)c(NC(=O)COCc3ccccc3)cc2NC1=O	12.7	18.5	–	–
COC(=O)CC[C@H]1NC(=O)c2cc(Oc3cccc(N(C)C)c3)c(NC(=O)COCc3ccc(Cl)cc3Cl)cc2NC1=O	59.5	–	30.9	–
CCCCCCCCCCCCNC(=O)CC[C@H]1NC(=O)c2cc(N3CCOCC3)c(NC(=O)C3CC3)cc2NC1=O	–	-0.69	–	7.9
C=CCOCC(=O)Nc1cc2c(cc1Oc1cccc(N(C)C)c1)C(=O)N[C@H](CCC(=O)OC)C(=O)N2	43.3	–	38.5	–
COC(=O)CC[C@H]1NC(=O)c2cc(Oc3ccc(C)c(C)c3)c(NC(=O)C3CC3)cc2NC1=O	–	-9.9	–	-4.24
O=C(CC[C@H]1NC(=O)c2cc(N3CCOCC3)c(NC(=O)C3CC3)cc2NC1=O)NCCC1=CCCCC1	–	–	–	-2.95
COC(=O)CC[C@H]1NC(=O)c2cc(Oc3cccc(N(C)C)c3)c(NC(=O)COCc3ccc(F)cc3Cl)cc2NC1=O	20.1	38.6	12.8	13.5
CCCCCCCCCN1C(=O)[C@@H](CCC(=O)NCc2cccnc2)N(C)C(=O)c2ccc(Cl)cc21	–	54.8	–	30.9
CCCCCCCCCCN1C(=O)C(CCC(=O)OC)NC(=O)c2cc(Cl)ccc21 (stereo not drawn)	–	2.54	–	-2.7
Cc1ccc(Oc2cc3c(cc2NC(=O)C2CC2)NC(=O)[C@@H](CCC(=O)O)NC3=O)cc1C	–	–	–	-3.78
CCN(CC)C(=O)CC[C@@H]1C(=O)N(CCC(C)C)c2cc(Cl)ccc2C(=O)N1C	–	-7.62	–	–
CCN(CC)C(=O)CC[C@H]1NC(=O)c2cc(Oc3cccc4ccccc34)c(NC(=O)/C=C\c3ccc(F)cc3Cl)cc2NC1=O	–	–	–	1.94
CCCCN(CCCC)c1cc2c(cc1NC(C)=O)NC(=O)[C@@H](CCC(=O)OC)NC2=O	–	-6.29	–	-7.93
O=C(CC[C@H]1NC(=O)c2cc(N3CCOCC3)c(NC(=O)C3CC3)cc2NC1=O)NC1CCCc2ccccc21 (stereo partly drawn)	–	22.6	–	27.1
CCCCCCCCCN1C(=O)[C@@H](CCC(N)=O)N(C)C(=O)c2ccc(Cl)cc21	–	22	–	29.5
CCCCCCCCCN1C(=O)[C@@H](CCC(=O)OC)N(C)C(=O)c2ccc(Cl)cc21	–	31.3	–	34.1
COC(=O)CC[C@H]1NC(=O)c2cc(Oc3ccccc3)c(NC(=O)Nc3ccc(F)cc3)cc2NC1=O	–	-9.85	–	0.22
COC(=O)CC[C@H]1NC(=O)c2cc(N3CCOCC3)c(NC(=O)Cc3ccccc3)cc2NC1=O	–	13	–	50.9
COC(=O)CC[C@H]1NC(=O)c2cc(Oc3cccc(N(C)C)c3)c(NC(=O)CCCc3ccccc3)cc2NC1=O	22.2	–	18	–
COC(=O)CC[C@@H]1NC(=O)c2cc(Oc3cccc(N(C)C)c3)c(NC(=O)COCc3ccc(F)cc3Cl)cc2NC1=O	29.3	–	10.3	–
COC(=O)CC[C@H]1NC(=O)c2cc(Oc3cccc(N(C)C)c3)c(NC(=O)COCc3ccccc3Cl)cc2NC1=O	-5.97	–	20.9	23.8
CN1CCN(C(=O)CC[C@H]2NC(=O)c3cc(Oc4cccc(N(C)C)c4)c(NC(=O)COCc4ccccc4)cc3NC2=O)CC1	21.7	–	38.8	–
COC(=O)CC[C@H]1NC(=O)c2cc(OC)c(NC(=O)c3cc(C(F)(F)F)cc(C(F)(F)F)c3)cc2NC1=O	–	–	–	-5.32
NC(=O)CC[C@H]1NC(=O)c2cc(Oc3cccc4ccccc34)c(NC(=O)/C=C\c3ccc(F)cc3Cl)cc2NC1=O	–	70.6	–	54.8
COC(=O)CC[C@H]1NC(=O)c2cc(Oc3ccc(C)c(C)c3)c(NC(=O)COCc3ccccc3)cc2NC1=O	–	73.8	–	54.4
COC(=O)CC[C@H]1NC(=O)c2cc(N3CCOCC3)c(NC(=O)C3CC3)cc2NC1=O	–	6.82	–	27

SMILES	inhibition [1] [%]	inhibition [2] [%]	inhibition [3] [%]	inhibition [4] [%]
CCN(CC)C(=O)CC[C@H]1NC(=O)c2cc(Cl)ccc2NC1=O	–	-0.11	–	21.5
COC(=O)CC[C@H]1NC(=O)c2cc(OC)c(NC(=O)c3ccc4ccccc4c3)cc2NC1=O	–	66.4	–	76.6
C=CC(=O)Nc1cc2c(cc1Oc1cccc(N(C)C)c1)C(=O)N[C@H](CCC(=O)OC)C(=O)N2	–	82.1	–	91.9
COC(=O)CC[C@H]1NC(=O)c2cc(Oc3cccc4ccccc34)c(NC(=O)C3CC3)cc2NC1=O	–	6.34	–	-0.3
CN(C)c1cccc(Oc2cc3c(cc2NC(=O)COCc2ccc(C(F)(F)F)cc2)NC(=O)CNC3=O)c1	38	–	31.6	–
COC(=O)CCC1NC(=O)c2cc(Cl)ccc2N(C)C1=O (stereo not drawn)	–	–	–	1.87
COC(=O)CC[C@H]1NC(=O)c2cc(Oc3ccccc3)c(NC(=O)COCc3ccc(C(F)(F)F)cc3)cc2NC1=O	42.4	–	29.8	–
CCCCCCCNC(=O)CC[C@H]1NC(=O)c2cc(Cl)ccc2NC1=O	–	-7.88	–	1.25
CCN(CC)C(=O)CC[C@@H]1C(=O)Nc2cc(Cl)ccc2C(=O)N1C	–	–	–	-7.53
COC(=O)CC[C@H]1NC(=O)c2cc(Oc3cccc(N(C)C)c3)c(NC(=O)COCc3ccoc3)cc2NC1=O	34.9	–	24.8	–
COC(=O)CC[C@H]1NC(=O)c2cc(Oc3cccc4ccccc34)c(NC(=O)/C=C\c3ccc(F)cc3Cl)cc2NC1=O	–	37.9	–	34.2
CCCCCCCCCN1C(=O)[C@@H](CCC(=O)N[C@@H](C)C(N)=O)N(C)C(=O)c2ccc(Cl)cc21	–	17	–	27.7
CCN(CC)C(=O)CC[C@@H]1C(=O)N(CC2CC2)c2cc(Cl)ccc2C(=O)N1C	–	-8.85	–	1.38
COC(=O)CC[C@H]1NC(=O)c2cc(Oc3cccc(N(C)C)c3)c(NC(=O)COCc3ccc(Cl)c(Cl)c3)cc2NC1=O	36	–	45.5	–
COC(=O)CC[C@H]1NC(=O)c2cc(Cl)ccc2NC1=O	–	38	–	28.9
CN(C)c1cccc(Oc2cc3c(cc2NC(=O)COCc2ccccc2)NC(=O)[C@@H](CCC(N)=O)NC3=O)c1	–	–	–	3.93
O=C(O)CC[C@H]1NC(=O)c2cc(Oc3cccc4ccccc34)c(NC(=O)/C=C\c3ccc(F)cc3Cl)cc2NC1=O	–	3.86	–	7.76
CCCCN(CCCC)c1cc2c(cc1NC(=O)/C=C/c1ccc(F)cc1Cl)NC(=O)[C@@H](CCC(=O)OC)NC2=O	–	76.5	–	60.8
NC(=O)CC[C@H]1NC(=O)c2cc(Oc3cccc4ccccc34)c(NC(=O)C3CC3)cc2NC1=O	–	41.6	–	28.7
CN(C)c1cccc(Oc2cc3c(cc2NC(=O)COCc2ccccc2)NC(=O)[C@@H](CCC(=O)N2CCNCC2)NC3=O)c1	33.4	–	42.2	–
COC(=O)CCC1NC(=O)c2cc(Cl)ccc2N(CC2CC2)C1=O (stereo not drawn)	–	-3.06	–	-2.7
COC(=O)CC[C@@H]1C(=O)Nc2cc(Cl)ccc2C(=O)N1C	–	–	–	-1.87
COC(=O)CC[C@H]1NC(=O)c2cc(Oc3cccc(N(C)C)c3)c(NC(=O)COCc3ccsc3)cc2NC1=O	48.1	–	38.6	–
CCCCCCCCCN1C(=O)[C@@H](CCC(=O)N2CCOCC2)N(C)C(=O)c2ccc(Cl)cc21	–	29.7	–	17.8
CCCCCCCCCCCCNCC(=O)Nc1cc2c(cc1Oc1cccc(N(C)C)c1)C(=O)N[C@H](CCC(=O)OC)C(=O)N2	–	7.37	–	-3.92
CCCNC(=O)CC[C@@H]1NC(=O)c2cc(Oc3cccc(N(C)C)c3)c(NC(=O)COCc3ccccc3)cc2NC1=O	46.1	–	34.5	–
